This is an account of results in ChEMBL document CHEMBL5649170, “Sustained microglial depletion with CSF1R inhibitor impairs parenchymal plaque development in an Alzheimer's disease model” (Nat Commun, 2019).

A short description of data set [1]: Octanol to water partition coefficient, logD of the compound. In kind it is physicochemical.
A short description of data set [2]: Permeability in human Caco-2 cells. In kind it is ADME, cell-based. The note with it: read-out: permeability. (In general: Caco-2 monolayers are a common model of the intestinal barrier.)
Data set [3] in a line: Inhibition of BCR-KIT (unknown origin) expressed in mouse BaF3 cells assessed as inhibition of IL3 dependent cell proliferation incubated for 3 days by ATPlite 1step Luminescence Assay reagent based assay. The note with it: Homo sapiens, BaF3, 72 h.
Data set [4] can be described thus: Dissociation constant, pKa of compound. In kind it is physicochemical.
The nature of data set [5]: Inhibition of BCR-KIT (unknown origin) expressed in mouse BaF3 cells assessed as inhibition of BCR-KIT dependent cell proliferation incubated for 3 days by ATPlite 1step Luminescence Assay reagent based assay. Particulars: Homo sapiens, BaF3, 72 h.
The nature of data set [6]: Inhibition of BCR-CSF1R (unknown origin) expressed in mouse BaF3 cells assessed as inhibition of IL3-dependent cell proliferation incubated for 3 days by ATPlite 1step Luminescence Assay reagent based assay. The note with it: Homo sapiens, BaF3, 72 h.
The nature of data set [7]: Inhibition of BCR-CSF1R (unknown origin) expressed in mouse BaF3 cells assessed as inhibition of BCR-CSF1R dependent cell proliferation incubated for 3 days by ATPlite 1step Luminescence Assay reagent based assay. The note with it: Homo sapiens, BaF3, 72 h. (ATP-based viability assays read luminescence as a measure of living cells.)
For data set [8], the system named is Brain. In words: Drug penetration in mouse brain. In kind it is ADME, tissue-based. Particulars: in vivo.
For data set [9], the target named is Mitogen-activated protein kinase 1 (Homo sapiens, UniProt P28482). The data set can be described thus: Inhibition of MAPK1 (unknown origin).
The subject of data set [10] is Mus musculus. The data set can be described thus: Antialzheimer activity in 5XFAD mouse assessed as percent change in claudin-5 intensity of Thio-S negative thalamus at 1200 ppm administered as rodent chow starting from 1.5 months and measured after 4 months by immunolabeling analysis relative to control. In kind it is functional. Particulars: route po, time 2.5 months, 1825 h.

The nature of data set [11]: Prevention of Zfp286 gene downregulation in 5XFAD mouse hippocampus assessed as percent change in Reads Per kilo base per Million mapped reads at 1200 ppm administered as rodent chow starting from 1.5 months and measured after 7 months by RNA-Seq analysis (reference value: 71.833 to 84.581 %). In kind it is functional. Particulars: route po, time 5.5 months, 4015 h.

The target in data set [12] is Tyrosine-protein kinase ABL1 (Homo sapiens, UniProt P00519). In words: Inhibition of ABL1 (unknown origin).
Data set [13] has as its system Mus musculus. In words: Antialzheimer activity in 5XFAD mouse assessed as number of entries to center zone at 1200 ppm administered as rodent chow for 10 to 24 weeks by Open field test (reference value: 22 to 55). In kind it is functional. The note with it: route po, time 10-24 weeks.
Data set [14] has as its target Serine/threonine-protein kinase D1 (Homo sapiens, UniProt Q15139). The data set can be described thus: Inhibition of PRKD1 (unknown origin).
Data set [15] has as its target Tyrosine-protein kinase Lyn (Homo sapiens, UniProt P07948). In words: Inhibition of LYN_A (unknown origin).
In data set [16] the test system is Mus musculus. The data set can be described thus: Prevention of Gabrb2 gene downregulation in 5XFAD mouse hippocampus at 1200 ppm administered as rodent chow starting from 1.5 months and measured after 7 months by Nanostring analysis. In kind it is functional, tissue-based. The note with it: route po, time 5.5 months.
The target of data set [17] is Ribosomal protein S6 kinase alpha-2 (Homo sapiens, UniProt Q15349). The data set can be described thus: Inhibition of RPS6KA2 (unknown origin).
Data set [18] in a line: Effect on Csf1r RPKM gene expression in wild type mouse hippocampus at 1200 ppm administered as rodent chow starting from 1.5 months and measured after 7 months by RNA-Seq analysis (reference value: 18.240 to 20.004 RPKM). The note with it: route po, time 5.5 months, 4015 h. In kind it is functional.
For data set [19], the system named is Mus musculus. The data set can be described thus: Effect on APP processing pathway in wildtype mouse assessed as ADAM10 protein signal intensity in cortex at 1200 ppm administered as rodent starting from 1.5 months and measured after 7 months (reference value: 37.275 to 230.211 %). In kind it is functional. Particulars: route po, time 5.5 months, 4015 h.
Data set [20] relates to Mus musculus. The data set can be described thus: Antialzheimer activity in 5XFAD mouse assessed as number of Thio-S positive plaques per FOV in thalamus at 1200 ppm administered as rodent chow starting from 1.5 months and measured after 4 months by Thio-S staining based confocal microscopic analysis (reference value: 139 to 224). In kind it is functional. Particulars: route po, time 2.5 months, 1825 h.

Data set [21] can be described thus: Effect on Ctsd gene expression in 5XFAD mouse cortex at 1200 ppm administered as rodent chow starting from 1.5 months and measured after 7 months by RNA-Seq analysis (reference value: 202.122 to 327.906 RPKM). In kind it is functional. The note with it: route po, time 5.5 months, 4015 h.
The target in data set [22] is Epidermal growth factor receptor (Homo sapiens, UniProt P00533). The data set can be described thus: Inhibition of EGFR (unknown origin).
Sequence of Epidermal growth factor receptor (P00533 whole entry): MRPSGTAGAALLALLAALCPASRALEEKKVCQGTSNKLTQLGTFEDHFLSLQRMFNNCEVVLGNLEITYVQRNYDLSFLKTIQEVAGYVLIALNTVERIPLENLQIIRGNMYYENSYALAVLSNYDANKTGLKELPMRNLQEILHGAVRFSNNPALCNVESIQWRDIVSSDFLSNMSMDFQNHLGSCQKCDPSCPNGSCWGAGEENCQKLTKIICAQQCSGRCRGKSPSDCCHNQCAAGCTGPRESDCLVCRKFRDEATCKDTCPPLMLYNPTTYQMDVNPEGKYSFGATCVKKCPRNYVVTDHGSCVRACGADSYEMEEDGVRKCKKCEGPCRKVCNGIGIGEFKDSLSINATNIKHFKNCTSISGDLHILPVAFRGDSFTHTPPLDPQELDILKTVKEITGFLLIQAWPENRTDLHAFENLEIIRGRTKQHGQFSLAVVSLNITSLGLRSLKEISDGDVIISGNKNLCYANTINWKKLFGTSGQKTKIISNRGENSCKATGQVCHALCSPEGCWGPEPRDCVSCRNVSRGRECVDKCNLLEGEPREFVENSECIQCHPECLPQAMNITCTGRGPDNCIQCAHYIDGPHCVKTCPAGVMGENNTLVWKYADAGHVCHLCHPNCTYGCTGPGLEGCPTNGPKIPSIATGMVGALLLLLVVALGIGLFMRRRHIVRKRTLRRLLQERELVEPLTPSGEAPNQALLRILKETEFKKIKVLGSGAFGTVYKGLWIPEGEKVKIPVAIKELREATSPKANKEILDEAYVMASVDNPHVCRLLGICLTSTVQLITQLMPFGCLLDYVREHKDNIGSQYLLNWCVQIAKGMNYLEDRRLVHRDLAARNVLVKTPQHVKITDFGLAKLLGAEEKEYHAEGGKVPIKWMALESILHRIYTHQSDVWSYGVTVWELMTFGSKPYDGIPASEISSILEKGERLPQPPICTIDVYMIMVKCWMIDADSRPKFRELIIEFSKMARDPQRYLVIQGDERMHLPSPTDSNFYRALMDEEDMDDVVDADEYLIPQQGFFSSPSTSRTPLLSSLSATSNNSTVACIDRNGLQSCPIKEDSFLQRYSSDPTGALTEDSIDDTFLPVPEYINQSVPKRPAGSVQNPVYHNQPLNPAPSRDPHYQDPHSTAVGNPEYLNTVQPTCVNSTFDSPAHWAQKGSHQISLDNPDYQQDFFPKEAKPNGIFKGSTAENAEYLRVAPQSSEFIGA
A short description of data set [23]: Effect on Ctsz gene expression in wild type mouse cortex at 1200 ppm administered as rodent chow starting from 1.5 months and measured after 7 months by RNA-Seq analysis (reference value: 12.903 to 16.267 RPKM). In kind it is functional. Particulars: route po, time 5.5 months, 4015 h.
The test system of data set [24] is Mus musculus. The data set can be described thus: Prevention of Dlgap1 gene downregulation in 5XFAD mouse hippocampus at 1200 ppm administered as rodent chow starting from 1.5 months and measured after 7 months by Nanostring analysis. In kind it is functional, tissue-based. Particulars: route po, time 5.5 months.
Data set [25] has as its system Mus musculus. In words: Antialzheimer activity in 5XFAD mouse assessed as time spent in center zone at 1200 ppm administered as rodent chow for 10 to 24 weeks by Open field test (reference value: 14.9 to 130.9 sec). In kind it is functional. The note with it: route po, time 10-24 weeks.
Data set [26] has as its target CDK7/Cyclin H/MNAT1 (Homo sapiens, UniProt P50613). In words: Inhibition of CDK7/CyclinH/MNAT1 (unknown origin). In kind it is protein-complex assay.
Data set [27] can be described thus: Effect on Cx3cr1 gene expression in wild type mouse hippocampus at 1200 ppm administered as rodent chow starting from 1.5 months and measured after 7 months by RNA-Seq analysis (reference value: 9.911 to 12.014 RPKM). In kind it is functional. The note with it: route po, time 5.5 months, 4015 h.
The nature of data set [28]: Effect on ccl6 gene expression in 5XFAD mouse cortex at 1200 ppm administered as rodent chow starting from 1.5 months and measured after 7 months by RNA-Seq analysis (reference value: 4.103 to 8.161 RPKM). In kind it is functional. The note with it: route po, time 5.5 months, 4015 h.
The target of data set [29] is Serine/threonine-protein kinase mTOR (Homo sapiens, UniProt P42345). In words: Inhibition of FRAP1 (unknown origin).
Data set [30] addresses Inhibitor of nuclear factor kappa-B kinase subunit alpha (Homo sapiens, UniProt O15111). The data set can be described thus: Inhibition of CHUK (unknown origin).
The nature of data set [31]: Effect on Cst7 gene expression in 5XFAD mouse thalamus at 1200 ppm administered as rodent chow starting from 1.5 months and measured after 7 months by RNA-Seq analysis (reference value: 9.686 to 22.113 RPKM). In kind it is functional. Particulars: route po, time 5.5 months, 4015 h.
In data set [32] the target is Tyrosine-protein kinase BTK (Homo sapiens, UniProt Q06187). In words: Inhibition of BTK (unknown origin).
Sequence of Tyrosine-protein kinase BTK (Q06187 whole entry): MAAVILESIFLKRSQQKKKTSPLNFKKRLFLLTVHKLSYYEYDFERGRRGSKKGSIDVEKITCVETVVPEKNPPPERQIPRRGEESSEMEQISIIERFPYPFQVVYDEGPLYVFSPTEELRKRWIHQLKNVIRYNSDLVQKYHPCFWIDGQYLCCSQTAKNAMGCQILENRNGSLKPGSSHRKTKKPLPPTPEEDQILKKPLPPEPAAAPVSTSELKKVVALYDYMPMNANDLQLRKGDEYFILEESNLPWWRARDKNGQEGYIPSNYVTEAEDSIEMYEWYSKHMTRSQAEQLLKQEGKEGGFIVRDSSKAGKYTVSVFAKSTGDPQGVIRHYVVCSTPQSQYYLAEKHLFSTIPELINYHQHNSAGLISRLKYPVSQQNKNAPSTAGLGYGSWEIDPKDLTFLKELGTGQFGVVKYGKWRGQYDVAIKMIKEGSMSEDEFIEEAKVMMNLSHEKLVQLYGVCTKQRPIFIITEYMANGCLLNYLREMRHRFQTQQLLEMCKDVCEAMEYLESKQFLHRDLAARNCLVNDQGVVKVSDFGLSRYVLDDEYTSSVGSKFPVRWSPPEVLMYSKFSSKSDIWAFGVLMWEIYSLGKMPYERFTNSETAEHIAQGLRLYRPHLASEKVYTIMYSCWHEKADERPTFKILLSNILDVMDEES
For data set [33], the system named is Mus musculus. In words: Antialzheimer activity in 5XFAD mouse assessed as amyloidbeta42 level in detergent soluble thalamus fraction measured per microgram protein at 1200 ppm administered as rodent chow starting from 1.5 months and measured after 7 months by ELISA (reference value: 0 to 0.271 pg). In kind it is functional. The note with it: route po, time 5.5 months, 4015 h. A digest of the protocol: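 PLX5622 at 1200 ppm in chow given to 5xFAD mice from 1.5 months to 4 or 7 months of age; cortex and thalamus homogenized in TPER (detergent-soluble), pellets re-homogenized in 70% formic acid and spun 100,000 g, 1 h, 4 °C (insoluble); protein by Bradford/Lowry; Aβ species measured by Meso Scale electrochemiluminescence immunoassay, normalized to protein; n = 7–8 per group at 7 months.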
(In an ELISA, binding on a coated surface is turned into a signal by an enzyme label.)

Data set [34] is described as follows: AUC (0 to 24 hrs) in 5XFAD mouse plasma at 1200 ppm administered as rodent chow for 180 days. Particulars: route po, time 180 day. In kind it is ADME, cell-free.

The source made the active and inactive calls. No cut-off for these calls is given here.

Sequence of Serine/threonine-protein kinase D1 (Q15139 whole entry): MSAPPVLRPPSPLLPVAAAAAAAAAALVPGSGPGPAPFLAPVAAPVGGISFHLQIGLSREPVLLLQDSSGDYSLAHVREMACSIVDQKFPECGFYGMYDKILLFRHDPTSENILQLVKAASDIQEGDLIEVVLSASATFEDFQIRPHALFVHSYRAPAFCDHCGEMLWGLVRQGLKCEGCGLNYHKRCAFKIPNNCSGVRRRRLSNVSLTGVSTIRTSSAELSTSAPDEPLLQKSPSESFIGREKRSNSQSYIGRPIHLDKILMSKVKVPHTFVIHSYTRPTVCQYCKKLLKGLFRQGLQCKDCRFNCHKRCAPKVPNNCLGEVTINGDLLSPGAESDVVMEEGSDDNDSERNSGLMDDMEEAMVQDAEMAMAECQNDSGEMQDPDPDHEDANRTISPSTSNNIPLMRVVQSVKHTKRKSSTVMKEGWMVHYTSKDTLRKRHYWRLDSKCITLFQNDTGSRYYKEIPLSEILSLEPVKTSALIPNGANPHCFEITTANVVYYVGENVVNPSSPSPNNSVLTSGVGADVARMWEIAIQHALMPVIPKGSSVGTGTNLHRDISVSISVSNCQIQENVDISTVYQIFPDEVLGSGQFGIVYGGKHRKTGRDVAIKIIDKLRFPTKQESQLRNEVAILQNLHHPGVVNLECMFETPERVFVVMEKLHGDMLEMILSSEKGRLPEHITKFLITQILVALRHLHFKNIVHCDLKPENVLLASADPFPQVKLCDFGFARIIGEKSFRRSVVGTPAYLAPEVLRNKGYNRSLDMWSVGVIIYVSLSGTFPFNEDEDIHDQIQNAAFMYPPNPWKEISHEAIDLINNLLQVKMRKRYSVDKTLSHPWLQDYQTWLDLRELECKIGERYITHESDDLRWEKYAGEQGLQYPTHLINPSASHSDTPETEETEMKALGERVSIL
Sequence of CDK7/Cyclin H/MNAT1 (P51946 whole entry): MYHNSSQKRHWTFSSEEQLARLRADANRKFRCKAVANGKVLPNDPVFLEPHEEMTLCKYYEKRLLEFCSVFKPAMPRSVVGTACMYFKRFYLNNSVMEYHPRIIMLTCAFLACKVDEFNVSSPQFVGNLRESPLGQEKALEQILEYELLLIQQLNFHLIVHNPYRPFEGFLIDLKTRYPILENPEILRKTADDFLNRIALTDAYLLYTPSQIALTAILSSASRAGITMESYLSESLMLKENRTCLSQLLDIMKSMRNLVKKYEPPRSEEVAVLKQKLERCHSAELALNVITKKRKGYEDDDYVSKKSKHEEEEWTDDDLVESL
Sequence of CDK7/Cyclin H/MNAT1 (P50613 whole entry): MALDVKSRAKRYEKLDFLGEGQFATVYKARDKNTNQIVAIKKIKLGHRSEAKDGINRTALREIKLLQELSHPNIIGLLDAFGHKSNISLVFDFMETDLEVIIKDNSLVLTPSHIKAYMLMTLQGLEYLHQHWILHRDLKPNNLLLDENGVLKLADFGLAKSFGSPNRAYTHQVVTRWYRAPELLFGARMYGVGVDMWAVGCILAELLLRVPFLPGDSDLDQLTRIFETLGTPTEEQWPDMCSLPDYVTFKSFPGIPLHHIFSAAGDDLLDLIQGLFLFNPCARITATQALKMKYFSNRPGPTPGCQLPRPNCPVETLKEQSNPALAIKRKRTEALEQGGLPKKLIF
Sequence of CDK7/Cyclin H/MNAT1 (P51948 whole entry, further chain): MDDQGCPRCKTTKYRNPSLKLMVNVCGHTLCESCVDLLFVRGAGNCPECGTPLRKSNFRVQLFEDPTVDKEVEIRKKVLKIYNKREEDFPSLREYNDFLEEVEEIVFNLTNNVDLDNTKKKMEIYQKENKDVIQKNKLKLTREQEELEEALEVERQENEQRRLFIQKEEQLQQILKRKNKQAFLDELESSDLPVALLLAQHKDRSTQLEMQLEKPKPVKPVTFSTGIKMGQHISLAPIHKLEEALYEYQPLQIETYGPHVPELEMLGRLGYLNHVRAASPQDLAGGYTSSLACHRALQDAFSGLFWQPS
Sequence of Inhibitor of nuclear factor kappa-B kinase subunit alpha (O15111 whole entry): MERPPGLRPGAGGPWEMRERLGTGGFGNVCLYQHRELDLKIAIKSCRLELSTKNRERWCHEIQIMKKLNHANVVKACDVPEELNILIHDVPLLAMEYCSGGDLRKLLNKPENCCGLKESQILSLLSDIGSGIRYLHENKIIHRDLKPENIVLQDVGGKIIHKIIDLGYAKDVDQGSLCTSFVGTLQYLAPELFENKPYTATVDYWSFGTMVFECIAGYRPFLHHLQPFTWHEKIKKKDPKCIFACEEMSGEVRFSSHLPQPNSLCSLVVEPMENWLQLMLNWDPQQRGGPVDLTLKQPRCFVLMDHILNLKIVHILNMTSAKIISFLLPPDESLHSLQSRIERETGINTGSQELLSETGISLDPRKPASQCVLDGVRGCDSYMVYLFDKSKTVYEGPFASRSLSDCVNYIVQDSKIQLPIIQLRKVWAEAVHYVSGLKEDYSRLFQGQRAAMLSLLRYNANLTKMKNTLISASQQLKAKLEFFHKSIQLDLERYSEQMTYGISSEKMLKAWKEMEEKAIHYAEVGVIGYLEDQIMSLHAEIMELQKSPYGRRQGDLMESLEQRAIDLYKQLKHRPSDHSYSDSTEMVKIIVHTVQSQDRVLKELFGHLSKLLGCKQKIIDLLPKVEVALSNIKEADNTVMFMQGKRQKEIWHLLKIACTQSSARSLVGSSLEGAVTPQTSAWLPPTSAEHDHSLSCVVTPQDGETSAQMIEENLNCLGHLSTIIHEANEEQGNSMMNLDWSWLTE
Sequence of Tyrosine-protein kinase Lyn (P07948 whole entry): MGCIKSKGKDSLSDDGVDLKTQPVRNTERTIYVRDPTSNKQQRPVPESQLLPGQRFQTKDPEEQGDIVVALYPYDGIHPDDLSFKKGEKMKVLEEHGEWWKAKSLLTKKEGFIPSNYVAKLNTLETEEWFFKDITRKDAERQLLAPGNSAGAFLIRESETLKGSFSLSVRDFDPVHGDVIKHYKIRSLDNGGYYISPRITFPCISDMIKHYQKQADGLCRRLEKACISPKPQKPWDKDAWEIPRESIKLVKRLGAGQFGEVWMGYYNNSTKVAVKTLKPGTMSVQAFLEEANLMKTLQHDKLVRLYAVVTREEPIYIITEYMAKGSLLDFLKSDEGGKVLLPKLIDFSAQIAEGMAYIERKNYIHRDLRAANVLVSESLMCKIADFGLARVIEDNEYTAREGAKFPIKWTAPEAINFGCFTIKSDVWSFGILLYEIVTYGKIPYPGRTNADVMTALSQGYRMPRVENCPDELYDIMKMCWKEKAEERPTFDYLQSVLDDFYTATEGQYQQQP

As for `FC(F)(F)c1ccc(CNc2ccc(Cc3c[nH]c4ncc(Cl)cc34)cn2)cn1` [PEXIDARTINIB], the logD (commonly the decadic logarithm of the distribution of all forms, ionised or not, between an organic phase and buffer at a given pH) in data set [1] came to 3.35. Also, in [2], the Papp is 1.4 ×10⁻⁶ cm/s. For the same compound, the half-maximal inhibitory concentration (IC50) (usually the point on the concentration scale where inhibition reaches its midpoint) in data set [3] is more than 10 µM; in data set [5], 0.11 µM; in [6], more than 10 µM; in [7] it was 0.009 µM. In addition, in data set [4], the pKa – broadly, the negative logarithm of the acid dissociation constant – came to 5.2. Further, the Drug uptake in [8] is recorded as ~ 5%.

With `COc1ncc(F)cc1CNc1ccc(Cc2c[nH]c3ncc(C)cc23)c(F)n1` [PLX-5622], the concentration for half-maximal inhibition (IC50) in data set [9], in [12], in [14], in [15], in [17] and in data set [22] was more than 1 µM in each case. The half-maximal inhibitory concentration (IC50) is more than 10 µM in [3]; more than 1 µM in data set [26]; more than 1 µM in [29]; more than 1 µM in data set [30]; 2.7 µM in [5]; more than 10 µM in [6]. Moreover, the values for the IC50 in data set [32] and in [7] were more than 1 µM and 0.017 µM, respectively. Moreover, the Activity in [10] is given as 91.327%; in [11], 91.857%; in data set [13], 7; in data set [18], 0.238 RPKM; in data set [19], 59.835%; in [20], 76. For the same compound, the Activity in data set [21] is 106.638 RPKM; in [23], 11.205 RPKM; in [27], 0.074 RPKM; in data set [28] it was 0.241 RPKM; in [31], 0.096 RPKM; in [33] it was 0 pg. The pH-dependent lipophilicity (logD) in data set [1] worked out at 3.92. For the same compound, the result in [16] and in [24] was Active. Moreover, the Papp in data set [2] came to 12.2 ×10⁻⁶ cm/s. Also, the Time in data set [25] worked out at 32.4 s. The pKa in data set [4] is 4.14. In data set [8], the Drug uptake is ~ 20%. For the same compound, the exposure (AUC) (in general, concentration integrated over time) at 4320 h in [34] came to 218 µg·h/mL.
